# Source: PubChem (SRMLSC)
# PTEN del growth: PTEN-deleted cell growth suppression; hit rate 1.2% among 140,000; AID 827; viability, % at 10 µM; HCT116 PTEN-null viability, CellTiter-Glo, 60 h; active compounds read low;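 active = viability at or below a set limit, 4 SD under the median of all tested compounds, cut at about 3.7% in these data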;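 note: PTEN knockout HCT116 line with beta catenin targeted HCT116 as companion control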
# H69AR growth 86K: growth inhibitors of human H69AR lung tumor cells; H69AR lung tumor viability, ATP luminescence, 72 h; active compounds read low; viability, % at 10 µM; hit rate 6% among 85,000; AID 598;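 active = viability at or below 40%; inactive = viability above 40%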;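 note: multidrug resistant small cell line overexpressing MRP-1 efflux transporter; 100% = mean luminescence of untreated control wells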
# Lung fibro prol: blocks proliferation of human lung fibroblasts; LL 47 human lung fibroblast viability, ATP luminescence; active compounds read low; viability, % at 10 µM; hit rate 1.1% among 85,000; AID 719;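 active = viability at or below 50% in the single dose screen; inactive = viability above 50%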;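 note: compound exposure lasted 72 h before the ATP readout; 100% = median luminescence of untreated cell-only wells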
#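 Material: human lung fibroblast line LL 47, low passage; Evaluation: viability percentage against median untreated-cell control; Buffer or medium: 15% FBS in IMEM; Incubation: 72 h compound exposure at 37 °C after overnight plating; Dosing: 0.1% DMSO in all compound wells; Measured by: CellTiter-Glo luminescence.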
# HUVEC inhibit: blocks proliferation of human endothelial cells | hit rate 1.1% among 86,000 | HUVEC proliferation, CellTiter-Glo luminescence, 72 h; active compounds read low | viability, % at 10 µM (by protocol) | AID 648;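 active = viability at or below 30%; inactive = viability above 30%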;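 note: 100% = median luminescence of DMSO-only cell control wells on each plate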
# HCT116 bCat-KO: beta-catenin-lacking colon tumor cell growth suppression; hit rate 1.5% among 140,000; HCT116 beta-catenin knockout viability, CellTiter-Glo, 60 h; active compounds read low; AID 818; viability, % at 10 µM;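 active = viability at or under a set limit, the compound median less 4 SD, cut at about 6% in these data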;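 note: 0% = Hyamine 1622 control at 20 µM and 100% = untreated cell control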
# * = called active by the depositor; / = no result given. Shown is part of a subset that was picked to be rich in hits.
SMILES,PTEN del growth,H69AR growth 86K,Lung fibro prol,HUVEC inhibit,HCT116 bCat-KO
CC(C)(C)NC(=O)Cn1c(=O)c(=O)n(Cc2ccccc2)c2ccc(Cl)cc21,99.3,/,/,/,95.1
CCc1cc(SC#N)cc(CC)c1NC(=O)CCl,1.6*,/,/,/,1.9*
S=C1NC2=C(CCC/C2=C\c2ccccc2)C(c2ccccc2)N1 (centres undefined),94.7,/,/,/,90.6
O=C(Nc1ccccc1-c1ccccc1NC(=O)c1ccco1)c1ccco1,93.2,39.8*,101.8,89.9,97.3
COCc1cc(=O)[nH]c(Nc2nc(C)c3ccccc3n2)n1,2.3*,26.6*,48.2*,84.3,1.7*
NC(N)=N/N=C/c1ccc(OCc2ccccc2)cc1,1.8*,/,/,/,1.7*
COc1cccc(Oc2cnc(N)nc2-c2ccc(OC)cc2O)c1,14.2,16.6*,58.6,77.6,20.0
O=C(N/N=C/c1ccc([N+](=O)[O-])s1)c1ccncc1,2.5*,/,/,/,2.5*
CC(=O)CCS(=O)(=O)c1ccc(Oc2ccc(S(=O)(=O)CCC(C)=O)cc2)cc1,77.8,1.3*,10.8*,94.3,62.6
COc1ccc(C(=O)c2c(C(F)(F)F)oc3c2C(=O)c2ccccc2C3=O)cc1,1.8*,81.5,2.3*,3.2*,1.2*
CCCSc1nc(N2CCOCC2)c2c(c1C#N)CCCC2,83.9,87.0,88.7,104.1,80.5
COc1ccc(OC)c(C(=O)c2coc3ccc(O)cc23)c1,105.6,24.1*,98.6,77.9,97.5
CCOc1cc2[nH]c(=O)n(CC3CCC(C(=O)NC4CCCCC4)CC3)c(=O)c2cc1OCC (centres undefined),/,90.4,100.4,29.8*,/
COC(=O)c1nc(NC(C)=O)n[nH]1,98.8,93.4,104.7,102.5,98.9
CN(CC(=O)OCC(=O)NCc1ccccc1)S(=O)(=O)c1ccc(Cl)cc1,86.6,/,/,/,93.7
CCn1cc(Cl)c(C(=O)N2N=C3/C(=C/c4cccs4)CCCC3C2c2cccs2)n1 (centres undefined),50.9,37.9*,92.2,75.4,53.6
COCc1cc(CN2CCCC2)c(O)c2ncccc12,4.8,23.1*,3.3*,72.7,6.4
O=C(CSc1nc2ccccc2s1)N1CCCCC1,110.3,76.3,113.8,103.5,88.2
CCOC(=O)CSC1=NC(=O)/C(=C/c2ccc(OC)cc2)S1,97.4,/,/,/,94.0
CCOc1ccc2nc(-c3ccccc3)[nH]c2c1,15.9,24.0*,54.1,57.9,12.3
COc1nc(Cl)cn(-c2ccc(C)cc2)c1=O,101.1,/,/,/,91.6
CCOc1ccc(NC(=O)CN2CCN(CC(=O)Nc3ccc(F)cc3)CC2)cc1,94.8,30.3*,89.2,97.6,93.1
COC(=O)Nc1sc2c(c1C(=O)NCc1ccco1)CCC2,76.0,39.4*,82.5,75.7,83.6
CC1=C/C(=N\OS(=O)(=O)c2ccccc2)C(C)=CC1=O,1.7*,/,/,/,1.8*
CCN1CCN(C(=S)c2ccc([N+](=O)[O-])cc2)CC1,83.0,/,/,/,86.2
SMILES,PTEN del growth,H69AR growth 86K,Lung fibro prol,HUVEC inhibit,HCT116 bCat-KO
COc1ccc(Nc2cc(C(=O)NCc3ccco3)c3ccccc3n2)c(OC)c1,95.0,/,/,/,85.8
COc1ccc(Cl)cc1S(=O)(=O)Oc1ccc(NC(C)=O)cc1,87.6,81.4,106.7,85.2,82.5
CC1=NOC(=O)/C1=C/c1ccc(N(C)C)cc1,84.2,/,/,/,90.2
Fc1ccccc1NC(=S)N1CCN(Cc2ccccc2)CC1,94.6,/,/,/,92.0
Cc1nn(-c2cc(N3CCOCC3)ccc2[N+](=O)[O-])c(=O)c2ccccc12,97.8,100.5,95.9,90.8,98.3
CC1(C)Cc2c(c(N3CCOCC3)nc3sc4c(=O)[nH]cnc4c23)CS1,84.0,42.7,92.6,64.6,88.5
Cc1ccc(NC(=S)NNC(=O)CSc2nc3ccccc3c(=O)n2-c2ccc(C)cc2)cc1,80.3,/,/,/,87.1
COc1ccc2[nH]c(=O)c(CN(CCc3ccccc3)Cc3nnnn3CC3CCCO3)cc2c1 (centres undefined),79.9,27.4*,93.5,83.2,95.0
COc1ccc(NS(=O)(=O)c2ccc(NS(=O)(=O)c3ccc(SC)cc3)cc2)c(OC)c1,/,55.1,101.1,85.0,89.7
Cc1c(Cl)cccc1NC(=O)c1ccc(OCC(=O)NCc2ccccc2)cc1,99.0,/,/,/,98.1
COc1cc(C(=O)Nc2sc3c(c2C(=O)NCc2ccco2)CCCC3)cc(OC)c1OC,83.1,60.4,87.1,68.3,78.7
N#Cc1c(NC(=O)c2cc(C3CC3)on2)sc2c1CCC2,35.9,33.1*,99.3,61.3,37.0
CC(=O)N1CCc2cc(S(=O)(=O)N3CCOCC3)ccc21,95.5,94.7,106.0,102.3,91.8
